From ChEMBL document CHEMBL4145644 (J Nat Prod, 2018) come the findings set out here.

The test system of one assay is Candida albicans. Kind of assay: Antimicrobial activity against Candida albicans KF1 ATCC 64548 assessed as zone of inhibition at 10 ug/disc measured after 24 to 48 hrs by paper disc method. Type of assay: functional. As to conditions: read-out: IZ.
Assay [1] concerns Saccharomyces cerevisiae. The assay is described as follows: Antimicrobial activity against Saccharomyces cerevisiae KF237 ATCC 9763 assessed as zone of inhibition at 10 ug/disc measured after 24 to 48 hrs by paper disc method. The assay is classed as functional. The following applies: read-out: IZ.
In assay [2] the test system is Saccharomyces cerevisiae. Kind of assay: Antimicrobial activity against Saccharomyces cerevisiae BY4741 assessed as zone of inhibition at 10 ug/disc measured after 24 to 48 hrs by paper disc method. Type of assay: functional. As to conditions: read-out: IZ. Put shortly: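 S. cerevisiae BY4741 spread on YPD agar (1% yeast extract, 2% peptone, 2% glucose, 1.5% agar) at 1% inoculation. Sterile 6 mm filter discs loaded with 10 μL compound solution were placed on the plates. Plates were incubated at 27 °C for 48 h, then inhibition zones were measured.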

The test system of assay [3] is Saccharomyces cerevisiae. Kind of assay: Antimicrobial activity against Saccharomyces cerevisiae BY25929 harboring yrr2/yrs1/pdr1/pdr3 deletion mutant assessed as zone of inhibition at 10 ug/disc measured after 24 to 48 hrs by paper disc method. The following applies: read-out: IZ. The assay is classed as functional. A digest of the protocol:
(§1)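 Paper disc diffusion with 6 mm sterile filter discs, each loaded with 10 μL of compound solution and placed on agar plates. Plates incubated at 27 or 37 °C for 24−48 h, then inhibition zones measured.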

For assay [4], the system named is Saccharomyces cerevisiae. The assay is described as follows: Antimicrobial activity against Saccharomyces cerevisiae harboring 12genedelta0HSR-iERG6 mutant assessed as zone of inhibition at 10 ug/disc measured after 24 to 48 hrs by paper disc method. As to conditions: read-out: IZ. The assay is classed as functional. Put shortly: as §1
For the next assay, the system named is Aspergillus niger. The assay is described as follows: Antimicrobial activity against Aspergillus niger KF103 ATCC 6275 assessed as zone of inhibition at 10 ug/disc measured after 24 to 48 hrs by paper disc method. The assay is classed as functional. As to conditions: read-out: IZ.
For a further assay, the system named is Mucor racemosus. The assay is described as follows: Antimicrobial activity against Mucor racemosus KF223 assessed as zone of inhibition at 10 ug/disc measured after 24 to 48 hrs by paper disc method. As to conditions: read-out: IZ. The assay is classed as functional.
A further assay deals with Staphylococcus aureus. The assay is described as follows: Antimicrobial activity against Staphylococcus aureus KB210 ATCC 6538p assessed as zone of inhibition at 1 ug/disc measured after 24 to 48 hrs by paper disc method. The assay is classed as functional. As to conditions: read-out: IZ. Put shortly:
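Nutrient agar (0.5% peptone, 0.5% meat extract, 0.8% agar, pH 7.0) inoculated at 0.2% with S. aureus ATCC 6538p. 6 mm filter discs impregnated with 10 μL compound solution were applied. Plates were incubated at 37 °C for 24 h and inhibition zones were measured.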

For a further assay, the system named is Bacillus spizizenii. The assay is described as follows: Antimicrobial activity against Bacillus subtilis KB211 ATCC 6633 assessed as zone of inhibition at 1 ug/disc measured after 24 to 48 hrs by paper disc method. Type of assay: functional. As to conditions: ATCC 6633 KB211, read-out: IZ. A digest of the protocol:
(§2)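 Bacteria on nutrient agar (0.5% peptone, 0.5% meat extract, 0.8% agar, pH 7.0), 37 °C, 24 h. Inoculum 0.5% for B. subtilis, E. coli, K. pneumoniae, P. vulgaris; 0.2% for K. rhizophila. 6 mm discs carrying 10 μL compound solution. Zone of inhibition measured.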

Another assay deals with Kocuria rhizophila. Kind of assay: Antimicrobial activity against Kocuria rhizophila KB212 ATCC 9341 assessed as zone of inhibition at 1 ug/disc measured after 24 to 48 hrs by paper disc method. Type of assay: functional, Kocuria rhizophila DC2201. As to conditions: read-out: IZ. Put shortly: as §2
The subject of assay [5] is Mycolicibacterium smegmatis. Kind of assay: Antimicrobial activity against Mycobacterium smegmatis KB42 assessed as zone of inhibition at 1 ug/disc measured after 24 to 48 hrs by paper disc method. Type of assay: functional. As to conditions: read-out: IZ.
Another assay deals with Escherichia coli. Kind of assay: Antimicrobial activity against Escherichia coli KB213 NIHJ assessed as zone of inhibition at 1 ug/disc measured after 24 to 48 hrs by paper disc method. Type of assay: functional. As to conditions: read-out: IZ. Put shortly: as §2
Another assay relates to Klebsiella pneumoniae. Kind of assay: Antimicrobial activity against Klebsiella pneumoniae KB214 ATCC 10031 assessed as zone of inhibition at 1 ug/disc measured after 24 to 48 hrs by paper disc method. As to conditions: read-out: IZ. The assay is classed as functional. A digest of the protocol:
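Paper disc diffusion with 6 mm sterile filter discs, each loaded with 10 μL of compound solution and placed on nutrient agar (0.5% peptone, 0.5% meat extract, 0.8% agar, pH 7.0). Plates seeded with 0.5% inoculum and incubated at 37 °C for 24 h. Inhibition zone diameters measured after incubation.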

The subject of the next assay is Pseudomonas aeruginosa. Kind of assay: Antimicrobial activity against Pseudomonas aeruginosa KB359 NBRC 12582 assessed as zone of inhibition at 1 ug/disc measured after 24 to 48 hrs by paper disc method. The assay is classed as functional. The following applies: read-out: IZ. A digest of the protocol:
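Pseudomonas aeruginosa NBRC 12582 on nutrient agar (0.5% peptone, 0.5% meat extract, 0.8% agar, pH 7.0), 1.0% inoculation, 37 °C, 24 h. Discs (6 mm) impregnated with 10 μL compound solution placed on plate. Inhibition zones measured.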

For the next assay, the system named is Xanthomonas campestris. Kind of assay: Antimicrobial activity against Xanthomonas campestris pv. oryzae KB88 assessed as zone of inhibition at 1 ug/disc measured after 24 to 48 hrs by paper disc method. The assay is classed as functional. As to conditions: read-out: IZ. Put shortly: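 Paper disc diffusion with 6 mm sterile filter discs, each loaded with 10 μL of compound solution and placed on nutrient agar (0.5% peptone, 0.5% meat extract, 0.8% agar, pH 7.0). Plates seeded with 1.0% inoculum and incubated at 27 °C for 24 h. Inhibition zone diameters measured after incubation.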

The next assay concerns Proteus vulgaris. Kind of assay: Antimicrobial activity against Proteus vulgaris KB127 NBRC 3167 assessed as zone of inhibition at 1 ug/disc measured after 24 to 48 hrs by paper disc method. The assay is classed as functional. The following applies: read-out: IZ. Put shortly: as §2
A further assay has as its system Acholeplasma laidlawii. The assay is described as follows: Antimicrobial activity against Acholeplasma laidlawii KB174 PG8 assessed as zone of inhibition at 1 ug/disc measured after 24 to 48 hrs by paper disc method. The assay is classed as functional. The following applies: read-out: IZ.

As to `C[C@@H]1[C@H](O)[C@@H](C)/C=C/C=C/C=C/C=C/C=C/C=C/C=C/[C@H](O[C@@H]2O[C@H](C)[C@@H](O)[C@H](N)[C@@H]2O)C[C@@H]2O[C@](O)(C[C@@H](O)C[C@@H](O)[C@H](O)CC[C@@H](O)C[C@@H](O)CC(=O)O[C@H]1C)C[C@H](O)[C@H]2C(=O)O` [AMPHOTERICIN B], the zone of inhibition at 10 µg/disc amounted to 13 mm in the assay on Candida albicans; 14.5 mm with Saccharomyces cerevisiae [1]; 8.2 mm with Saccharomyces cerevisiae [2]; 11.7 mm with Saccharomyces cerevisiae [3]; 9.8 mm in the assay with Saccharomyces cerevisiae [4]; 16.1 mm in the assay with Aspergillus niger. In addition, the zone of inhibition at 10 µg/disc in the assay on Mucor racemosus stood at 15.1 mm.
Turning to `C[C@@H](O)[C@H]1C(=O)N2C(C(=O)O)=C(S[C@@H]3CN[C@H](C(=O)N(C)C)C3)[C@H](C)[C@H]12`, the zone of inhibition at 1 µg/disc in the assay on Staphylococcus aureus was 35.2 mm; in the assay with Bacillus spizizenii, 24.1 mm; in the assay on Kocuria rhizophila, 38 mm; in [5], 9.5 mm; with Escherichia coli, 31 mm; in the assay on Klebsiella pneumoniae, 27 mm. Moreover, the zone of inhibition at 1 µg/disc in the assay with Pseudomonas aeruginosa came out at 47.3 mm; in the assay with Xanthomonas campestris it was 31.6 mm; with Proteus vulgaris, 37.8 mm.
As for `CC[C@H]1OC(=O)[C@H](C)[C@@H](O[C@H]2C[C@@](C)(OC)[C@@H](O)[C@H](C)O2)[C@H](C)[C@@H](O[C@@H]2O[C@H](C)C[C@H](N(C)C)[C@H]2O)[C@](C)(O)C[C@@H](C)C(=O)[C@H](C)[C@@H](O)[C@]1(C)O` [ERYTHROMYCIN], the zone of inhibition at 1 µg/disc in the assay with Acholeplasma laidlawii worked out at 28 mm.
